Compound activity as filed in PubChem.
STAT3 inh-1: IL-6 driven STAT3 reporter inhibitors, primary screen, U3A cells, luciferase, luminescence, MLSCN library. IL-6 STAT3-luciferase reporter; host cell line lacks STAT1. inhibition, % at 5.5 µM. 190,000 tested, 0.89% active. AID 862, 2007;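 active = inhibition above the mean inhibition across all screened compounds plus 3 SD, cut at about 44% in these data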;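 also: 0% = DMSO only wells and 100% = 100 µM nifuroxazide control wells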
STAT3 act: IL-6 driven STAT3 reporter potentiators, primary screen, U3A cells, luciferase, luminescence, MLSCN library; IL-6 STAT3-luciferase reporter; 100% = signal with IL-6 EC80 alone; activation (% of control), % at 5.6 µM; 190,000 tested, 0.91% active;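 active = activation above the screen-wide mean of compound activation plus 3 SD, cut at about 130% in these data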;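 also: 0% = background luminescence of wells with medium and substrate only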
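Assay system – human STAT1-deficient U3A cells with stable STAT3-luciferase reporter · Also added – IL-6 (33 ng/mL) · Schedule – compound 1 h, then IL-6 6 h at 37 °C · Technique – reporter luminescence signal · Evaluation – % activation versus median of IL-6-stimulated wells · Benchmarks – IL-6-only wells as 100% reference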
Platelet DG rel: inhibitors of platelet dense granule secretion, primary screen, cell-based, MLPCN, human platelets; human platelet-rich plasma, SFLLRN dense granule ATP release, luminescence; inhibition, %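 (compounds screened at 7.5 µM in platelet-rich plasma)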; 300,000 tested, 0.22% active; AID 1663, 2009;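 active = mean replicate score, as percent of positive control, at or above 50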
PERK inh: block of dimerizer-induced PERK translation repression, primary screen, PERK inhibitor project, CHO PERK-DD cells, SEAP luminescence, HTS | inhibition, % at 5.6 µM | 220,000 tested, 0.17% active | CHO PERK-DD fusion, SEAP luminescence translation reporter | Eukaryotic translation initiation factor 2-alpha kinase 3 (Homo sapiens), Q9NZJ5;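 active = inhibition above the mean inhibition of all tested compounds plus 3 SD, set separately per screening campaign, cut at about 2.9% in these data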;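 also: PERK kinase domain activated by AP20187 dimerizer at 100 nM; 0% = DMSO with dimerizer and 100% = rapamycin at 8.4 µM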
Target sequence (Q9NZJ5 whole entry, looked up, the tested form may be a part): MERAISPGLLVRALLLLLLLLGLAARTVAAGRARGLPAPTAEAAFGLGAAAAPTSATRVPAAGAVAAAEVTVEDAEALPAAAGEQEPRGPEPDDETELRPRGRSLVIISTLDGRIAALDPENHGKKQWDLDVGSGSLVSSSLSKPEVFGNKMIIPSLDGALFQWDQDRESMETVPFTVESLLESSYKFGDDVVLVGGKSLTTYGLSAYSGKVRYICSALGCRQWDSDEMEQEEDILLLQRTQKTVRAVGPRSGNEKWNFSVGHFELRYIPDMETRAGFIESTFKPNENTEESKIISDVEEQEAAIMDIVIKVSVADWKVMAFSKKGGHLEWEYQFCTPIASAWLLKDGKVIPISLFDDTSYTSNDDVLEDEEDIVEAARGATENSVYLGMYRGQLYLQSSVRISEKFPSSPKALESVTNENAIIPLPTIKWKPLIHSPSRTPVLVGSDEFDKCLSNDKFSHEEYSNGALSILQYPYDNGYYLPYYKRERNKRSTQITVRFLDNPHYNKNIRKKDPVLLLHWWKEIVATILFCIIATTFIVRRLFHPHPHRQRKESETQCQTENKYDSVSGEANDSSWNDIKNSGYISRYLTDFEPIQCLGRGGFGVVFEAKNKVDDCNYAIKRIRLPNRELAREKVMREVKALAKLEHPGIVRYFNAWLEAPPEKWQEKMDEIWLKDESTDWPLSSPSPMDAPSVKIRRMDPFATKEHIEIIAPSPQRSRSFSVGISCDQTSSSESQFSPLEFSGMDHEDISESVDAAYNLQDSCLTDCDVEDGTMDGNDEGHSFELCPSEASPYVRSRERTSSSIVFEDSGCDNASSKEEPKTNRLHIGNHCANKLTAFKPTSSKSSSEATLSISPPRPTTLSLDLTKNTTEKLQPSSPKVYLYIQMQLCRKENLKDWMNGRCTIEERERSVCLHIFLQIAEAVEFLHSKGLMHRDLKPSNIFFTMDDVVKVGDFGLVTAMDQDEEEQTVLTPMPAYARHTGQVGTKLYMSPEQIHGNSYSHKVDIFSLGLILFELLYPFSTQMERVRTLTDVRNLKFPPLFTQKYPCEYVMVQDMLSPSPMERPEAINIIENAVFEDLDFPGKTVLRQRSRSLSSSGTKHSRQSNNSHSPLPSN
STAT1 inh: STAT1 signaling inhibitors, primary screen, cell-based, HTS, luciferase reporter; NIH 3T3 STAT1-luciferase reporter, IFN-gamma, luminescence; inhibition, % at 5.5 µM; 200,000 tested, 0.35% active;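 active = inhibition above a set limit, the mean inhibition across all tested compounds plus 3 SD, cut at about 34% in these data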;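 also: 0% = IFN-gamma with DMSO and 100% = IFN-gamma with 300 µM nifuroxazide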
STAT3 inh-2: STAT3 reporter inhibitors, retest of hits, confirmation, U3A cells, luciferase, luminescence; shares compounds with STAT3 inh-1; IL-6 STAT3 luciferase reporter; cell line lacks STAT1; inhibition, % at 5.7 µM; 1,200 tested, 45% active; AID 1265, 2008;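 active = inhibition above the hit cutoff computed for the primary STAT3 screen, cut at about 44% in these data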;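 also: 0% = IL-6 plus DMSO and 100% = IL-6 plus nifuroxazide control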
NFkB inh STAT3ct: NF-kB reporter inhibitors in human cells, confirmation, counter-screen for STAT3 inhibitor project, cell-based, HEK293T, luciferase, TNF-alpha stimulus; shares compounds with STAT3 inh-1; TNF-alpha induced; AID 1308, 2008; 1,200 tested, 36% active; inhibition, % at 5.7 µM;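 active = inhibition above the mean of solvent-only control wells plus 3 SD, cutoff set per campaign, cut at about 13% in these data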;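 also: 0% = TNF-alpha with DMSO and 100% = TNF-alpha with MG high control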
STAT1 inh STAT3c: STAT1 reporter inhibitors, IFN-gamma induced, confirmation, counter-screen for STAT3 inhibitor project, cell-based, NIH 3T3, luciferase luminescence; shares compounds with STAT3 inh-1; NIH 3T3 STAT1-luciferase reporter; inhibition, % at 5.7 µM; 1,200 tested, 27% active; AID 1317, 2008;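 active = inhibition above the mean plus 3 SD of solvent-only control wells, limit set per screening run, cut at about 16% in these data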;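 also: 0% = DMSO with IFN-gamma and 100% = nifuroxazide control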
Starred values were filed as active, the others as inactive; / = no result shown. This is a sample that favours compounds with a hit; in the whole collection about 1.4% have one here.

SMILES	STAT3 inh-1	STAT3 act	Platelet DG rel	PERK inh	STAT1 inh	STAT3 inh-2	NFkB inh STAT3ct	STAT1 inh STAT3c
CCOC(=O)[C@@H]1[C@H]2COc3cc(OC)ccc3[C@@H]2N2C(=O)N(c3cccc(Cl)c3)C(=O)[C@@]12C	/	/	1.5	/	/	/	/	/
C=CCn1c(C)cc(C2=NNC(=NC(C)(C)C)SC2)c1C	57.6*	51.9	-2.1	-0.9	-8.6	45.5*	28.0*	-13.3
Cc1ccc(OCCOC(=O)c2sc(=S)n(C)c2C)cc1	17.9	86.6	-1.9	-0.3	-2.2	/	/	/
CCOC(=O)c1cc2ccc3ccccc3c2s1	-118.4	202.8*	-22.0	-0.3	-54.2	/	/	/
CSc1cccc(NC(=O)CN(C)S(=O)(=O)c2cnc[nH]2)c1	/	/	-0.3	/	/	/	/	/
Cc1ccc(N2CCN(c3ccc(NCc4nc5ccccc5n4C)cc3)CC2)cc1	-11.7	113.7	4.4	-0.2	1.2	/	/	/
O=S(=O)(c1cccs1)N1CCN(CC(O)COc2cc(Cl)ccc2Cl)CC1 (stereo not drawn)	53.5*	56.6	/	-0.5	20.9	35.4	15.0*	17.2*
Cc1ccc(NC(=O)N2CCc3ccccc32)cc1C	61.9*	49.8	16.2	-0.2	7.3	14.1	-26.4	-142.9
COCCn1c(SCCCC(=O)c2ccc(Br)cc2)nnc1-c1ccncc1	52.6*	55.1	1.9	-0.8	18.7	45.5*	13.2*	15.9
C=CC[n+]1c(/C=C/c2ccc(OC(C)=O)c(OC)c2)ccc2ccccc21	/	/	27.2	/	/	/	/	/
C=CCc1cccc2cc(C(=O)Nc3ccccc3C(=O)O)c(=O)oc12	6.0	99.6	/	1.6	71.8*	/	/	/
CCc1nn2cc(-c3ccccc3)nc2s1	91.3*	26.2	35.1	-0.3	30.9	69.2*	37.8*	15.3
COc1cc(SC)ccc1C(=O)Nc1ccc2c(c1)OCCO2	53.7*	59.2	4.3	-1.2	-33.6	5.5	-35.6	-156.3
O=C(CN1c2ccccc2Sc2ccccc21)NNC(=O)Nc1cccc(Cl)c1	/	/	3.2	-0.8	/	/	/	/
O=C(CCc1ccccc1)Nc1nc2c(F)cc(F)cc2s1	/	/	0.0	0.5	/	/	/	/
O=C(/C=C/c1ccc(Cl)cc1)Nc1ccc(CN2CCOCC2)cc1	44.7*	59.6	-2.5	-1.3	4.4	62.2*	14.2*	5.9
Cc1sc2ncnc(NCc3cccs3)c2c1C	48.4*	63.7	-1.9	0.6	-11.3	36.4	12.0	2.4
CC(NC(=O)c1c(O)c2ccccc2n(C)c1=O)c1ccccc1 (stereo not drawn)	/	/	3.0	/	/	/	/	/
O=C(/C=C\Nc1ccc2c(c1)OCO2)c1ccc(Cl)s1	62.0*	52.9	1.5	1.2	-66.2	13.7	10.5	-96.7
COCCCn1c(=O)c2ccccc2n(CC(=O)Nc2ccc3c(c2)OCCO3)c1=O	/	/	4.7	/	/	/	/	/
Nc1nnc(SCC(=O)c2ccco2)s1	-1.8	105.3	-5.7	1.2	1.6	/	/	/
Cc1ccsc1/C=N/Nc1nc2ccccc2s1	-58.9	144.3*	-2.2	-0.5	-82.2	/	/	/
O=C(NCc1cccnc1)C(=O)NCC1OCCN1S(=O)(=O)c1ccc(F)cc1 (stereo not drawn)	-3.6	103.0	-0.6	0.6	-8.1	/	/	/
COc1c(C)cc(NC(=O)c2ccc3c(c2)NC(=O)CO3)cc1C	45.3*	63.9	10.3	-0.5	5.0	29.9	-2.0	-0.1
Cc1ccc(S(=O)(=O)NC(=O)COc2cc(C)ccc2C(C)C)cc1	/	/	-8.0	/	/	/	/	/
SMILES	STAT3 inh-1	STAT3 act	Platelet DG rel	PERK inh	STAT1 inh	STAT3 inh-2	NFkB inh STAT3ct	STAT1 inh STAT3c
Cc1ccc(O)c(C(=O)c2cnn(-c3ccccc3)c2)c1	17.9	90.6	-11.1	-0.4	-2.4	/	/	/
Cc1ccc(C(=O)/C=C2\NCC(C)NC2=O)cc1 (stereo not drawn)	65.1*	45.7	-15.6	-0.3	-11.1	25.0	-6.3	-85.1
C=CCN=C1NN=C(c2cc(C)n(CCOC)c2C)CS1	77.6*	35.5	4.8	0.5	25.1	35.7	-1.7	-3.5
COc1ccc2c(=O)c(-c3ccc4c(c3)OCO4)coc2c1	55.1*	51.6	6.8	1.6	-70.2	26.0	-11.9	-104.1
Cc1cccc2c3c([nH]c12)CCN(C)C3	/	/	-3.2	/	/	/	/	/
O=C1c2ccc(Br)cc2C(=O)N1c1ccc(Cc2ccncc2)cc1	59.3*	50.2	/	-0.4	25.8	58.7*	5.2	11.9
O=C(c1ccc(Br)o1)N1CCN(Cc2ccccc2Cl)CC1	/	/	1.2	/	/	/	/	/
O=c1c2sc(-c3ccccc3)cc2nc2n1CCC2	48.6*	61.5	20.6	-0.7	-7.1	33.4	-11.3	-76.1
COc1cc(/C=N\Nc2nc3ccccc3[nH]2)cc(OC)c1OC	74.3*	42.2	-1.9	-1.2	17.1	35.4	19.5*	3.6
CC(=O)Nc1ccc(S(=O)(=O)N(Cc2ccco2)CC2CCCO2)cc1 (stereo not drawn)	6.2	98.5	1.7	0.0	-6.6	/	/	/
O=C(Nc1ccc(Cl)c(Cl)c1)Nc1ccccc1C(=O)O	52.9*	58.4	29.6	2.1	-43.5	-51.3	-16.8	-251.0
Cc1c(-c2ccc(OCc3ccccc3)cc2)nc2ccccc2c1C(=O)O	/	/	7.1	/	/	/	/	/
CCOC(=O)/C(C#N)=C/c1c[nH]c2ccccc12	-33.6	128.7	7.5	0.4	-20.5	/	/	/
COc1ccc(NC(=O)c2ccc(COc3ccc(C)cc3)o2)cc1	3.2	103.5	-1.8	-0.4	-31.8	/	/	/
CCOc1ccc(C2c3[nH]c4ccccc4c3CCN2CCCn2cccn2)cc1 (stereo not drawn)	-31.9	134.4*	24.7	1.2	1.9	/	/	/
COc1ccc(N(C(C)C(=O)N2CCCC2)S(C)(=O)=O)cc1 (stereo not drawn)	/	/	-3.5	/	/	/	/	/
CC(C)(C)C(=O)Nc1ccc(-c2cn3ccsc3n2)cc1	72.5*	43.4	10.6	-0.1	31.1	41.8	-1.5	-20.9
CC(=O)Nc1ccc(NC2=CC(=O)c3ccccc3C2=O)cc1	/	/	3.4	/	/	/	/	/
CC(Nc1cc(N2CCCC2)ccc1[N+](=O)[O-])c1ccccc1 (stereo not drawn)	-9.2	107.6	/	2.9*	-4.1	/	/	/
